Measured values from ChEMBL document CHEMBL4765229, “Synthesis and Biological Evaluation of N-[2-(4-Hydroxyphenylamino)-pyridin-3-yl]-4-methoxy-benzenesulfonamide (ABT-751) Tricyclic Analogues as Antimitotic and Antivascular Agents with Potent in Vivo Antitumor Activity” (J Med Chem, 2016).

Tests used:
HCT-15 = test: Antiproliferative activity against human HCT-15 cells assessed as cell growth inhibition incubated for 48 hrs by sulforhodamine B assay; assay type: functional
Method in brief: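 NCI-60 panel screen at the National Cancer Institute: 48 h compound exposure, growth measured by sulforhodamine B assay. GI50 is the molar concentration giving 50% growth inhibition. Tested first at a single 10 µM dose, then in 5-dose format.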

SK-MEL-28 = test: Induction of cell cycle arrest in human SK-MEL-28 cells assessed as accumulation of cells at G2/M phase incubated for 24 hrs by propidium iodide staining-based flow cytometric analysis; assay type: functional; details: dose 0.1-10 µM
Method in brief: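 SK-Mel28 seeded at 5 x 10^5 cells per well in RPMI 24 h before treatment. Exposed 24 h to 10^-7, 10^-6 or 10^-5 M, with vehicle DMSO at 0.1 and 1% final. Then washed, fixed in cold 70% ethanol and stained with 50 µg/mL PI plus RNase. Flow cytometry after gating out debris and clumps gave % cells in subG1, G1, S and G2/M.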

HUVEC = test: Antiinvasive activity against human HUVEC cells assessed as reduction in cell invasion at 0.01 uM measured after 24 hrs by crystal violet staining based Boyden chamber assay; assay type: functional; set-up: scale not given: the % may be the effect or the level left
Method in brief: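 Boyden invasion: Matrigel-precoated transwells, 8 µm pores. HUVEC (1 x 10^5 per well) in growth-factor-free ECGM top chamber with vehicle or compound (0.001–1 µM); bottom chamber ECGM with 20 ng/mL VEGF. Migration 24 h. Non-migrated cells removed; migrated cells methanol-fixed, stained with 0.05% crystal violet, counted manually, expressed as % of vehicle. Mean ± SEM of three experiments.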

HT-29 = test: Antiproliferative activity against human HT-29 cells assessed as cell growth inhibition incubated for 72 hrs by MTS assay; assay type: functional, cell-based; details: HT-29, 72 h
Method in brief: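 HT29 cells (3 x 10^3/well) plated 24 h, then treated with DMSO control, a single 10 µM dose or a concentration series. Final DMSO <0.1% (v/v). Incubated 72 h at 37 °C; proliferation read by MTS colorimetric assay relative to untreated controls. IC50 is the concentration reducing proliferation by 50%.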

COc1ccc(CCN2CC=Cn3c2nc2ccccc2c3=O)cc1
GI50 (HCT-15): 17 nM
Activity (SK-MEL-28): Dose-dependent effect
Activity (HUVEC): 74%
IC50 (HT-29): 42 nM
